Compound activity from PubChem.
NR2E3 ag-1: activates human NR2E3 receptor; Q9Y5X4; CHO-S Gal4-NCOR/VP16-NR2E3 two-hybrid, luciferase; inhibition of corepressor binding, % at 3.98 µM; hit rate 0.35% among 360,000;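 active = inhibition above the mean of all tested compounds plus 3 SD, cut at about 70% in these data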;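 also: 0% = DMSO with NR2E3 transfected cells and 100% = cells lacking NR2E3 construct; higher means lower luciferase signal from less NR2E3 corepressor binding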
PGE2 EP2 inh: inhibitors of human EP2 prostaglandin E2 receptor | inhibition, % at 25 µM | C6 glioma cells expressing human EP2, cAMP TR-FRET; cells stimulated with saturating PGE2 | hit rate 0.52% among 260,000 | AID 1422;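 active = percent inhibition above 40 after rounding to a whole number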;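 also: rat C6 glioma host cells with rolipram phosphodiesterase inhibitor present; the protocol text gives 20 µM as final concentration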
Target sequence (P43116 whole entry, looked up): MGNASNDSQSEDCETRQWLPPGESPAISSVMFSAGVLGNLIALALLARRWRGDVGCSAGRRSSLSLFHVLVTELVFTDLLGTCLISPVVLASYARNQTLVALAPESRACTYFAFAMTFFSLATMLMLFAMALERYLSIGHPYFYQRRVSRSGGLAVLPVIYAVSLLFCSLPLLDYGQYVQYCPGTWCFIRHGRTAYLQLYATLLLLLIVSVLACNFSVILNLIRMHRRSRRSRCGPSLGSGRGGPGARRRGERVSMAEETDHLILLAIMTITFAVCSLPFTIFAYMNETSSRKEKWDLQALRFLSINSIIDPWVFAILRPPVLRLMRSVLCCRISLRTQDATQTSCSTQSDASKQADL
NR2E3 ag-2: agonists of human nuclear receptor NR2E3; AID 2300; GST-NR2E3/biotin-RetCOR TR-FRET, 1536-well; inhibition of corepressor binding, % at 4.78 µM; hit rate 0.12% among 320,000; Q9Y5X4;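 active = percent inhibition above the cutoff of mean plus 3 SD of all tested compounds, set per screening campaign, cut at about 20% in these data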;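 also: 0% = DMSO wells and 100% = biotin wells as full block of FRET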
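Material: NR2E3–RetCOR corepressor complex | Quantity: 1.35 nM GST-tagged NR2E3 final | Schedule: 5 h at 4 °C | Replication: Singlicate compound wells | Reagent: RetCOR corepressor, biotinylated, 7 nM | Controls: Biotin wells as high control, 0.6% DMSO wells as low control | Signal: TR-FRET, Eu(K)-anti-GST donor, streptavidin-D2 acceptor, ex 340, em 617/671 nm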
JMJD2C inh: human JMJD2C demethylase inhibition; GST-JMJD2C(1-420) H3K9me3 demethylation, DELFIA europium; inhibition, % at 2.35 µM; hit rate 0.069% among 330,000;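 active = more than half of a compound's replicate wells show inhibition beyond 50%, single wells judged on their own value; inconclusive = some, but no more than half, of replicates pass 50% inhibition; inactive = no replicate passes 50% inhibition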;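 also: signal counts dimethyl H3K9 product captured on neutravidin plate; 0% = median of DMSO wells and 100% = 0.3 times that DMSO median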
Furin inh: human furin inhibition; purified furin, fluorogenic substrate cleavage; P09958; inhibition, % at 20 µM or 30 µM; AID 463115; hit rate 0.061% among 220,000; in the data active = inhibition above about 25%
EP2 modulator: modulators of human EP2 prostaglandin E2 receptor; AID 940; P43116; EP2-expressing cells, cAMP HTRF FRET, PGE2 co-stimulation; induction, % at 25 µM; hit rate 0.83% among 260,000;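 active = compounds whose cAMP rise, as percent of the full-agonist control response, exceeds 60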;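 also: rat C6 glioma line stably carrying human EP2 under a CMV promoter; the protocol text gives 20 µM as final concentration; 100% = response of wells given 1 µM PGE2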
* = called active by the depositor; ? = inconclusive; · = no result shown; + = active, no number; ! = repeats disagree. In the library only some 1.3% were active in any assay of this set; here they are far more common.

SMILES | NR2E3 ag-1 | PGE2 EP2 inh | NR2E3 ag-2 | JMJD2C inh | Furin inh | EP2 modulator
COC(=O)c1c(NC(=O)c2ccc(OC)c(OC)c2)sc(C(=O)Nc2ccccc2)c1C | · | 6 | · | · | · | 11
CC(C)CNc1nc2c(c(=O)n(C)c(=O)n2C)n1Cc1cccc(Br)c1 | -9 | 5 | -2 | ? | -12 | 62*
CCc1ccc2[nH]c(=O)c(C(c3nnnn3Cc3ccccc3)N3CCC(C)CC3)cc2c1 (stereo unspecified) | · | 12 | · | · | · | 55
C=CCn1c(SCCN2C(=O)c3ccccc3C2=O)nc2scc(-c3ccccc3)c2c1=O | -23 | 66* | 1 | -10 | -15 | -5
CCc1nnc(NC(=O)CSc2cc(C)c3ccccc3n2)s1 | · | 9 | · | · | · | 45
CCN(c1ccccc1)S(=O)(=O)c1ccc(Cl)c(NC(=O)Nc2ccc(Cl)cc2C#N)c1 | -9 | 3 | -2 | -36 | -22 | 61*
CCc1ccc([C@@H]2CC=C(C(=O)O)[C@H](c3ccc(C)cc3)N2S(=O)(=O)c2ccc(C)cc2)cc1 | 46 | · | · | · | · | ·
COc1ccc(S(=O)(=O)N2CCCC2)cc1C | · | 16 | · | · | · | 8
CC(=O)c1c(C)[nH]c(C(=O)Nc2nc(-c3ccc(Cl)cc3)cs2)c1C | 4 | 41* | -2 | 3 | -16 | -52
CC(=O)Nc1cc(-c2ccc(Cl)cc2)nn1-c1ccccc1 | 0 | 3 | 0 | 5 | 28* | -19
COc1ccccc1CNCc1c[nH]c2ccccc12 | · | 17 | · | · | · | -83
O=C1c2ccccc2C(=Cc2cccnc2)c2ccccc21 | -20 | · | · | · | · | ·
Cc1cc2cc3c(cc2n2c(SCC(=O)NCCc4ccccc4)nnc12)OCCO3 | · | 7 | · | · | · | -4
Cc1cccc(C)c1N(CC(=O)N1CCN(C)CC1)S(C)(=O)=O | -4 | 14 | 4 | 16 | -13 | 64*
CN1C(=O)/C(=C\C(=O)c2cccs2)c2ccccc21 | 11 | 60* | · | 2 | -18 | -30
COc1ccc(Cl)cc1S(=O)(=O)N1CCC(C(=O)NCC(C)(C)CN(C)C)CC1 | · | 12 | · | · | · | 24
Cc1cc2nc3ccc(=[N+](C)C)cc-3sc2cc1N | -6 | + | · | 0 | -6 | -413
CC(=O)Nc1cc(OC(C)=O)c2nonc2c1OC(C)=O | 13 | 21 | 39* | 17 | -7 | ·
COc1ccc([C@@H](Nc2ncccn2)c2cc3c(cc2O)OCO3)cc1 | · | 53* | · | · | · | 12
CNC(=O)C1CC(=O)N(CCc2ccc(OC)cc2)C(=Nc2ccc(OC)cc2)S1 (stereo unspecified) | 3 | 4 | 0 | -3 | 27* | 5
Cc1ccc(CN2CCN(Cc3ccc(C)o3)[C@@H](C)C2)o1 | · | 43* | · | · | · | 12
CCC(=O)N1CCN(c2ccc(NC(=O)c3ccc([N+](=O)[O-])o3)cc2)CC1 | 35 | 46* | · | 31 | -23 | -37
Oc1ccc(/C=N/Nc2cccc3cccnc23)c(O)c1 | -27 | 51* | -1 | -1 | -8 | -16
OC[C@@H]1O[C@H](n2cnc3c(/C=C(\O)c4ccccc4)ncnc32)[C@H](O)[C@H]1O | · | 45* | · | · | · | 7
CCOc1ccccc1NC(=O)C1OC2OC3(CCCCC3)OC2C2OC3(CCCCC3)OC12 (stereo unspecified) | · | 50* | · | · | · | 0
SMILES | NR2E3 ag-1 | PGE2 EP2 inh | NR2E3 ag-2 | JMJD2C inh | Furin inh | EP2 modulator
Cc1ccc(C)c2[nH]c(=O)c(CN(Cc3ccc(F)cc3)Cc3nnnn3C3CCCC3)cc12 | · | 10 | · | · | · | 37
O=C(NC1CCCc2ccccc21)c1ccccc1 (stereo unspecified) | -7 | 13 | 1 | -10 | -16 | -4
S=c1nc(-c2cc(Cl)ccc2Cl)[nH][nH]1 | 3 | 41* | 5 | -7 | -23 | 58
CC(C)(C)c1ccc(C(=O)NC2CCSC2=O)cc1 (stereo unspecified) | · | 7 | · | · | · | -68
Cn1c(=O)c2c(nc(SCc3cc(=O)[nH]c4ccccc34)n2Cc2ccc(Cl)cc2)n(C)c1=O | · | 7 | · | · | · | 2
Cc1cccc(C)c1NC(=O)c1c(-c2ccccc2)noc1C | 12 | 8 | 2 | 2 | -31 | 6
Cc1cc(C)c2c(=O)n(CC(=O)Nc3ccc(Br)c(C)c3)sc2n1 | -16 | 20 | 1 | 1 | -9 | -42
CCCCNC(=S)Nc1cccc2cnccc12 | -4 | 9 | -1 | -14 | -17 | 11
O=C(NNc1c(F)c(F)cc(F)c1F)c1ccco1 | -17 | · | · | 9 | · | ·
CN1C(CC(=O)Nc2ccc(Cl)cc2Cl)c2ccccc2CC1(C)C (stereo unspecified) | -13 | 8 | 0 | 1 | -16 | 61*
CC(C)(C)NC(=O)C(c1ccc(Cl)cc1)N(Cc1cccnc1)C(=O)c1csnn1 (stereo unspecified) | · | 8 | · | · | · | 23
CC(=O)Nc1ccc2c(c1)C(=Nc1cccc(C)c1)c1ccccc1-2 | -20 | · | · | · | · | ·
Cc1cc(C)nc(NS(=O)(=O)c2ccc(NC(=S)NC(=O)c3ccc(F)cc3)cc2)n1 | · | 28 | · | · | · | -130
COc1cccc(CN2CCN(C(=O)Nc3ccc(F)cc3)[C@@H](C)C2)c1 | · | · | · | · | · | -105
CC(C)Oc1ccccc1Cn1c(=O)sc2ccccc21 | · | 9 | · | · | · | 83*
CO[C@@H]1/C=C\O[C@]2(C)Oc3c(C)c(O)c4c(O)c(c(CN(C)C)c(O)c4c3C2=O)NC(=O)C(C)=C/C=C\[C@@H](C)[C@@H](O)[C@H](C)[C@@H](O)[C@H](C)[C@H](OC(C)=O)[C@@H]1C | · | 52* | · | · | · | 12
COc1nc(C)ccc1-c1noc(-c2ccccn2)n1 | -90 | 4 | 3 | 6 | 28* | 1
C=CCn1c(O)c(N=Nc2ccccc2C)c2ccccc21 | · | 7 | -2 | 97* | -9 | 31
CC[n+]1c(/C=C2\Sc3cc(C)ccc3N2C)ccc2ccccc21 | · | 45* | · | · | · | -44
